The source made the active and inactive calls. No cut-off for these calls is given here.
Key:
[1] = Inhibition of A2E photooxidation at 100 uM after 5 mins by reversed-phase HPLC analysis; type: functional
Summary of the method: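 Cell-free assay: A2E (200 µM DMSO stock) added to DPBS, antioxidant from DMSO solution added to 100 µM final. Irradiated at 430 nm (2.8 mW/cm2) for 5 min. Samples diluted with EtOH and analysed by reversed-phase HPLC under dim red light. Percent photooxidation taken as A2E loss relative to unirradiated samples.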

[2] = tested on: ARPE-19; experiment: Inhibition of intracellular A2E photooxidation in human ARPE19 cells at 20 uM after 18 days; type: functional, cell-based
Summary of the method: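 ARPE-19 cells (lacking endogenous A2E) grown to confluence for 5 days, then fed 10 µM synthetic A2E for 18 days in medium with 10% FBS. Antioxidant at 20 µM present on days 10–18. Cells washed in DPBS and irradiated at 430 nm (2.8 mW/cm2) for 10 min. Trypsinised, counted, dried, methanol-extracted. A2E quantified by reversed-phase HPLC; loss versus unirradiated cells gave percent photooxidation.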

SMILES	inhibition [1]	inhibition [2]
O=c1c(O)c(-c2ccc(O)c(O)c2)oc2c(CN3CCOCC3)c(O)cc(O)c12	Active	Active
CN(CCN(C)Cc1c(O)cc(O)c2c(=O)c(O)c(-c3ccc(O)c(O)c3)oc12)Cc1c(O)cc(O)c2c(=O)c(O)c(-c3ccc(O)c(O)c3)oc12	Active	Active
O=c1c(O)c(-c2ccc(O)c(O)c2)oc2cc(O)cc(O)c12	Active	Active
O=c1c(O)c(-c2ccc(O)c(O)c2)oc2c(CN3CCN(Cc4c(O)cc(O)c5c(=O)c(O)c(-c6ccc(O)c(O)c6)oc45)CC3)c(O)cc(O)c12	Active	Active
O=c1c(O)c(-c2ccc(O)c(O)c2)oc2c(CN3CCc4cc(O)c(O)cc4C3)c(O)cc(O)c12	Active	Active
